Assay results taken from ChEMBL document CHEMBL3351898, “4-Aminoquinoline-pyrimidine hybrids: synthesis, antimalarial activity, heme binding and docking studies” (Eur J Med Chem, 2015).
The source made the active and inactive calls. The calls are words filed in the database; no cut-off is given here.

Key:
[1] = Resistance index, ratio of IC50 for chloroquine-resistant Plasmodium falciparum W2 to IC50 for chloroquine-sensitive Plasmodium falciparum D6; format: functional
[2] = Selectivity index, ratio of IC50 for African green monkey Vero cells to IC50 for chloroquine-resistant Plasmodium falciparum W2; format: toxicity, cell-based; conditions: read-out: Ratio IC50
Outline: (§1)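 Vero cells seeded at 25,000 cells/well and grown 24 h, then exposed to a range of compound concentrations for 48 h. Viability measured by Neutral Red uptake; IC50 from dose-response curves. SI calculated as Vero IC50 divided by antiplasmodial IC50 for the named strain.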

Plasmodium falciparum [3] = assay: Antimalarial activity against chloroquine-sensitive Plasmodium falciparum D6 assessed as inhibition of parasite growth after 72 hrs by parasite LDH release assay; format: functional, organism-based; conditions: D6, 72 h
Outline: (§2)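 Asexual P. falciparum cultures at 2% parasitemia and 2% hematocrit in RPMI 1640 with 10% human serum and amikacin were added to serially diluted compound. Plates were incubated 72 h at 37 °C under 90% N2/5% O2/5% CO2. Growth was read by pLDH: Malstat reagent 30 min at room temperature, then NBT/PES 1 h in the dark. IC50 taken from dose-response curves; chloroquine and pyrimethamine controls.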

[4] = Selectivity index, ratio of IC50 for African green monkey Vero cells to IC50 for chloroquine-sensitive Plasmodium falciparum D6; format: toxicity, cell-based; conditions: read-out: Ratio IC50; outline: as §1
Heme [5] = assay: Binding affinity to heme (unknown origin) assessed as reduction in Fe(3+) intensity at pH 7.4
mu-oxodimeric heme = assay: Binding affinity to mu-oxo-heme (unknown origin) assessed as binding constant at pH 5.8
Outline: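 μ-Oxo-dimeric heme in 20 mM phosphate buffer pH 5.8 was titrated with compound, following the decrease in absorbance at 362 nm. The log K was derived from the titration, and stoichiometry came from a Job's plot.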

Plasmodium falciparum [6] = assay: Antimalarial activity against chloroquine-resistant Plasmodium falciparum W2 assessed as inhibition of parasite growth after 72 hrs by parasite LDH release assay; format: functional, organism-based; conditions: W2, 72 h; outline: as §2
Heme [7] = assay: Binding affinity to monomeric heme (unknown origin) assessed as binding constant at pH 5.6
Outline: (§3)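 Hematin in 40% DMSO (monomeric heme, Soret band 402 nm) was titrated with compound in 0.02 M HEPES pH 7.4 or 0.02 M MES pH 5.6. Association constants (log K) were calculated from the titration data, and stoichiometry was taken from a Job's plot of absorbance at 402 nm against compound mole fraction.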

Heme [8] = assay: Binding affinity to monomeric heme (unknown origin) assessed as binding constant at pH 7.4; outline: as §3
Heme [9] = assay: Binding affinity to heme (unknown origin) assessed as reduction in Fe(3+) intensity
Vero [10] = assay: Cytotoxicity against African green monkey Vero cells after 72 hrs by neutral red assay; format: cell-based, Chlorocebus sabaeus; conditions: in the assay text read “after 48 hrs” for “after 72 hrs”
Outline: (§4)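 Vero cells (monkey kidney […]) were seeded at 25,000 cells/well and incubated 24 h, then exposed to a range of compound concentrations for 48 h. Viable cells were counted by Neutral Red assay, and IC50 was obtained from dose-response curves.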

Heme [11] = assay: Binding affinity to heme (unknown origin) assessed as reduction in Fe(3+) intensity at pH 5.6
Vero [12] = assay: Cytotoxicity against African green monkey Vero cells up to 20 uM after 72 hrs by neutral red assay; format: cell-based; conditions: chlorocebus sabaeus, 48 h, in the assay text read “48 hrs” for “72 hrs”; outline: as §4
Plasmodium falciparum [13] = assay: Antimalarial activity against chloroquine-resistant Plasmodium falciparum W2 assessed as inhibition of parasite growth up to 19 uM after 72 hrs by parasite LDH release assay; format: functional, organism-based; outline: as §2
Plasmodium berghei [14] = assay: Antimalarial activity against Plasmodium berghei infected in mouse assessed as mean survival time at 100 mg/kg/day, po dosed on days 0, 1 and 2 post infection; format: functional
Outline: (§5)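 P. berghei-infected mice dosed orally with test agent at 11.1, 33.3 or 100 mg/kg, once daily for 3 days; vehicle and chloroquine controls. Mean survival time recorded; parasitemia on days 5 and 7 expressed as % suppression, taking mean vehicle-control parasitemia as 100%.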

Plasmodium berghei [15] = assay: Antimalarial activity against Plasmodium berghei infected in mouse assessed as reduction in parasitemia at 100 mg/kg/day, po dosed on days 0, 1 and 2 post infection measured on day 5; format: functional; conditions: 120 h
Outline: (§6)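 P. berghei-infected mice were given the compound orally at 11.1, 33.3 or 100 mg/kg × 3 days. Vehicle and chloroquine groups were included. Parasitemia was read on days 5 and 7, and % suppression was calculated with mean parasitemia in the vehicle control taken as 100%. Mean survival time was also recorded.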

Plasmodium berghei [16] = assay: Antimalarial activity against Plasmodium berghei infected in mouse assessed as reduction in parasitemia at 100 mg/kg/day, po dosed on days 0, 1 and 2 post infection measured on day 7; format: functional; conditions: 168 h; outline: as §6
Plasmodium berghei [17] = assay: Antimalarial activity against Plasmodium berghei infected in mouse assessed as reduction in parasitemia at 33.3 mg/kg/day, po dosed on days 0, 1 and 2 post infection measured on day 5; format: functional; conditions: 120 h; outline: as §6
Plasmodium berghei [18] = assay: Antimalarial activity against Plasmodium berghei infected in mouse assessed as reduction in parasitemia at 33.3 mg/kg/day, po dosed on days 0, 1 and 2 post infection measured on day 7; format: functional; conditions: 168 h; outline: as §6
Plasmodium berghei [19] = assay: Antimalarial activity against Plasmodium berghei infected in mouse assessed as mean survival time at 33.3 mg/kg/day, po dosed on days 0, 1 and 2 post infection; format: functional; outline: as §5
Plasmodium berghei [20] = assay: Antimalarial activity against Plasmodium berghei infected in mouse assessed as mean survival time at 11.1 mg/kg/day, po dosed on days 0, 1 and 2 post infection; format: functional; outline: as §5
Plasmodium berghei [21] = assay: Antimalarial activity against Plasmodium berghei infected in mouse assessed as reduction in parasitemia at 11.1 mg/kg/day, po dosed on days 0, 1 and 2 post infection measured on day 5; format: functional; conditions: 120 h; outline: as §6
[22] = Chlorocebus sabaeus, Vero, 48 h, read-out: IC50

Compound	Ratio IC50 [1]	selectivity ratio [2]	IC50 (Plasmodium falciparum [3])	selectivity ratio [4]	IC50 (Plasmodium falciparum [6])	IC50 (Vero [10]; [22])	Activity (Vero [12])	IC50 (Vero [10]; vero)	other results
Clc1ccc(Nc2ccnc(NCCNc3ccnc4cc(Cl)ccc34)n2)cc1	0.978	342	47 nM	335	46 nM	15800 nM			Activity (Heme [5]): Active; log K (mu-oxodimeric heme): 5.12; log K (Heme [7]): 5.51; log K (Heme [8]): 5.04; Activity (Heme [9]): Active; Activity (Heme [11]): Active
Cc1ccc(Nc2ccnc(NCCCCNc3ccnc4cc(Cl)ccc34)n2)cc1	3.75	37.2	138 nM	140	518 nM	19300 nM			
Clc1ccc2c(NCCCCNc3nccc(Nc4ccc(Br)cc4)n3)ccnc2c1	1.34	159	47 nM	214	63 nM	10000 nM			
COc1ccc(Nc2ccnc(NCCCCNc3ccnc4cc(Cl)ccc34)n2)cc1	1.34	166	50 nM	223	67 nM	11100 nM			
Fc1ccc(Nc2ccnc(NCCNc3ccnc4cc(Cl)ccc34)n2)cc1	1.65	> 2	6020 nM	> 3.32	9990 nM		Non-toxic	Not Active	
Clc1ccc2c(NCCCCNc3nccc(Nc4ccccc4)n3)ccnc2c1	9.15	35.5	44 nM	326	403 nM	14300 nM			
COc1ccc(Nc2ccnc(NCCNc3ccnc4cc(Cl)ccc34)n2)cc1	6.03	> 83	40 nM	> 500	241 nM		Non-toxic	Not Active	
CCc1nc(N)nc(N)c1-c1ccc(Cl)cc1									growth inhibition (GI) (Plasmodium falciparum [13]): inactive
CCN(CC)CCCC(C)Nc1ccnc2cc(Cl)ccc12 (configuration not stated) [CHLOROQUINE]							Non-toxic	Not Active	MST (Plasmodium berghei [14]): 26.2 days; inhibition in vivo at 100 mg/kg/day (Plasmodium berghei [15]): 100%; inhibition in vivo at 100 mg/kg/day (Plasmodium berghei [16]): 100%
Fc1ccc(Nc2ccnc(NCCCCNc3ccnc4cc(Cl)ccc34)n2)cc1	1.82	> 3.43	3200 nM	> 6.25	5830 nM		Non-toxic	Not Active	
Clc1ccc2c(NCCCNc3nccc(Nc4ccccc4)n3)ccnc2c1	7.57	89.2	19 nM	676	144 nM	12800 nM			
Clc1ccc(Nc2ccnc(NCCCNc3ccnc4cc(Cl)ccc34)n2)cc1	9.46	30.2	47 nM	286	445 nM	13400 nM			
COc1cc(Nc2ccnc(NCCNc3ccnc4cc(Cl)ccc34)n2)cc(OC)c1	1.75	> 345	33 nM	> 606	58 nM		Non-toxic	Not Active	MST (Plasmodium berghei [14]): 9 days; inhibition in vivo at 100 mg/kg/day (Plasmodium berghei [15]): 42.1%; inhibition in vivo at 33.3 mg/kg/day (Plasmodium berghei [17]): 15.1%; inhibition in vivo at 33.3 mg/kg/day (Plasmodium berghei [18]): 6.2%; inhibition in vivo at 100 mg/kg/day (Plasmodium berghei [16]): 10.4%; MST (Plasmodium berghei [19]): 8.6 days; MST (Plasmodium berghei [20]): 5 days; inhibition in vivo at 11.1 mg/kg/day (Plasmodium berghei [21]): 1.77%
COc1ccc(Nc2ccnc(NCCCNc3ccnc4cc(Cl)ccc34)n2)cc1	2.02	165	40 nM	333	81 nM	13300 nM			
Cc1ccc(Nc2ccnc(NCCCNc3ccnc4cc(Cl)ccc34)n2)cc1	2.26	53.4	153 nM	121	346 nM	18500 nM			
COc1cc(Nc2ccnc(NCCCNc3ccnc4cc(Cl)ccc34)n2)cc(OC)c1	2.81	121	38 nM	340	107 nM	12900 nM			
Clc1ccc2c(NCCNc3nccc(Nc4ccc(Br)cc4)n3)ccnc2c1	3.67	> 147	37 nM	> 541	136 nM		Non-toxic	Not Active	
Clc1ccc2c(NCCNc3nccc(Nc4ccccc4)n3)ccnc2c1	1.05	> 13.1	1510 nM	> 13.2	1530 nM		Non-toxic	Not Active	
Clc1ccc(Nc2ccnc(NCCCCNc3ccnc4cc(Cl)ccc34)n2)cc1	1.18	212	44 nM	251	52 nM	11000 nM			
COc1cc(Nc2ccnc(NCCCCNc3ccnc4cc(Cl)ccc34)n2)cc(OC)c1	2.72	104	44 nM	285	120 nM	12500 nM			
Clc1ccc2c(NCCCNc3nccc(Nc4ccc(Br)cc4)n3)ccnc2c1	0.95	237	49 nM	228	47 nM	11200 nM			
Fc1ccc(Nc2ccnc(NCCCNc3ccnc4cc(Cl)ccc34)n2)cc1	3.35	146	28 nM	490	94 nM	13700 nM			
Cc1ccc(Nc2ccnc(NCCNc3ccnc4cc(Cl)ccc34)n2)cc1	1.41	95.1	101 nM	135	143 nM	13600 nM			
